Assay results published in ChEMBL document CHEMBL2157918, “Design and synthesis of 1H-1,2,3-triazoles derived from econazole as antitubercular agents” (Bioorg Med Chem Lett, 2012).
≈ marks a conversion by molar mass, not a printed value.

Experiments:
[1] = tested on: Mycobacterium tuberculosis; assay: Antitubercular activity against Mycobacterium tuberculosis H37Rv expressing GFP after 7 days by reporter gene assay; assay type: functional; conditions: 168 h
Procedure, shortened: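 Compound dissolved in DMSO, two-fold dilutions in 7H9 broth; Mtb H37Rv-GFP grown in Middlebrook 7H9, inoculum 2 × 10⁵ CFU/mL, exposed 7 days. Fluorescence read; MIC = lowest concentration inhibiting fluorescence by 90% versus bacteria-only wells.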

Candida albicans = assay: Antifungal activity against Candida albicans ATCC 90027 after 48 hrs by broth microdilution method; assay type: functional; conditions: ATCC 90027, 48 h
Procedure, shortened: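 Broth microdilution with two-fold compound dilutions in tryptic soy broth. C. albicans grown in the same medium was exposed for 48 h. Growth was visualized with Alamar Blue. MIC was taken as the lowest concentration that inhibited the Alamar Blue color change.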

Vero = assay: Cytotoxicity against african green monkey Vero cells after 3 days by MTT assay; assay type: cell-based; conditions: Chlorocebus sabaeus, 72 h
Procedure, shortened: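 Early-log-phase Vero cell suspension was exposed to serially diluted compounds (initially in DMSO) in RPMI 1640 for 3 days and read by MTT assay. Effect was normalized to DMSO-only wells and IC50 was calculated.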

[2] = tested on: Mycobacterium tuberculosis; assay: Ratio of econazole MIC90 to compound MIC90 for Mycobacterium tuberculosis H37Rv; assay type: functional
[3] = Selectivity index, ratio of IC50 for african green monkey Vero cells to MIC90 for Mycobacterium tuberculosis H37Rv; assay type: functional
Procedure, shortened: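 Vero cells in early log phase, in RPMI 1640, exposed to serial compound dilutions for 3 days; viability by MTT assay; effect normalized to DMSO-only wells, IC50 by curve fitting. SI = Vero IC50 over Mtb H37Rv-GFP MIC (90% fluorescence inhibition, 7-day 7H9 exposure, 2 × 10⁵ CFU/mL inoculum).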

SMILES | MIC90 [1] [µg/mL] | MIC (Candida albicans) [µg/mL] | IC50 (Vero) [µg/mL] | Ratio [2] | Selectivity Index [3]
OCc1cn(CC(OCc2ccc(Cl)cc2)c2ccc(Cl)cc2Cl)nn1 (stereo not given) | > 256 | > 256 | 19.8 (≈ 48 µM) | – | –
Clc1ccc(COC(Cn2cc(C3CCCCC3)nn2)c2ccc(Cl)cc2Cl)cc1 (stereo not given) | > 256 | > 256 | > 12.5 | – | –
CC(C)(C)c1cn(CC(OCc2ccc(Cl)cc2)c2ccc(Cl)cc2Cl)nn1 (stereo not given) | > 256 | > 256 | > 25 | – | –
Nc1cccc(-c2cn(CC(OCc3ccc(Cl)cc3)c3ccc(Cl)cc3Cl)nn2)c1 (stereo not given) | > 256 | > 256 | > 50 | – | –
Nc1ccc(-c2cn(CC(OCc3ccc(Cl)cc3)c3ccc(Cl)cc3Cl)nn2)cc1 (stereo not given) | 256 (≈ 540 µM) | > 256 | > 50 | – | –
Clc1ccc(COC(Cn2cc(-c3ccccn3)nn2)c2ccc(Cl)cc2Cl)cc1 (stereo not given) | 256 (≈ 557 µM) | > 256 | > 50 | – | –
OC(Cn1ccnn1)c1ccc(Cl)cc1Cl (stereo not given) | 256 (≈ 992 µM) | > 256 | > 200 | – | –
OC(Cn1nnc2ccccc21)c1ccc(Cl)cc1Cl (stereo not given) | > 256 | > 256 | > 100 | – | –
Clc1ccc(COC(Cn2ccnn2)c2ccc(Cl)cc2Cl)cc1 (stereo not given) | 64 (≈ 167 µM) | > 256 | > 12.5 | – | –
Clc1ccc(COC(Cn2nnc3ccccc32)c2ccc(Cl)cc2Cl)cc1 (stereo not given) | 128 (≈ 296 µM) | > 256 | > 12.5 | – | –
CCCCc1cn(CC(O)c2ccc(Cl)cc2Cl)nn1 (stereo not given) | 8 (≈ 25.5 µM) | > 256 | 23.3 (≈ 74.1 µM) | 2 | 1
OCCc1cn(CC(O)c2ccc(Cl)cc2Cl)nn1 (stereo not given) | 256 (≈ 847 µM) | > 256 | 274 (≈ 907 µM) | – | –
OCc1cn(CC(O)c2ccc(Cl)cc2Cl)nn1 (stereo not given) | > 256 | – | > 100 | – | –
OC(Cn1cc(C2CCCCC2)nn1)c1ccc(Cl)cc1Cl (stereo not given) | 16 (≈ 47 µM) | > 256 | 31.9 (≈ 93.9 µM) | – | 1
CC(C)(C)c1cn(CC(O)c2ccc(Cl)cc2Cl)nn1 (stereo not given) | 32 (≈ 102 µM) | 256 (≈ 815 µM) | 33.9 (≈ 108 µM) | – | –
Nc1cccc(-c2cn(CC(O)c3ccc(Cl)cc3Cl)nn2)c1 (stereo not given) | 32 (≈ 91.6 µM) | > 256 | 26.8 (≈ 76.7 µM) | – | –
Nc1ccc(-c2cn(CC(O)c3ccc(Cl)cc3Cl)nn2)cc1 (stereo not given) | 32 (≈ 91.6 µM) | > 256 | 33.9 (≈ 97.2 µM) | – | –
OC(Cn1cc(-c2ccccn2)nn1)c1ccc(Cl)cc1Cl (stereo not given) | 32 (≈ 95.5 µM) | – | – | – | –
CCCCc1cn(CC(OCc2ccc(Cl)cc2)c2ccc(Cl)cc2Cl)nn1 (stereo not given) | 128 (≈ 292 µM) | > 256 | 10.6 (≈ 24.2 µM) | – | –
CCCCc1cn(CC(OCc2ccc(OC(F)(F)F)cc2)c2ccc(Cl)cc2Cl)nn1 (stereo not given) | > 256 | > 256 | 63.4 (≈ 130 µM) | – | –
CCCCc1cn(CC(OCc2ccc(F)cc2F)c2ccc(Cl)cc2Cl)nn1 (stereo not given) | > 256 | > 256 | 21 (≈ 47.7 µM) | – | –
OCCc1cn(CC(OCc2ccc(Cl)cc2)c2ccc(Cl)cc2Cl)nn1 (stereo not given) | > 256 | > 256 | 24.3 (≈ 57 µM) | – | –
OCCc1cn(CC(OCc2ccc(OC(F)(F)F)cc2)c2ccc(Cl)cc2Cl)nn1 (stereo not given) | > 64 | > 64 | – | – | –
OCCc1cn(CC(OCc2ccc(F)cc2F)c2ccc(Cl)cc2Cl)nn1 (stereo not given) | 128 (≈ 299 µM) | > 256 | 33.7 (≈ 78.6 µM) | – | –
Clc1ccc(COC(Cn2ccnc2)c2ccc(Cl)cc2Cl)cc1 (stereo not given) [ECONAZOLE] | 16 (≈ 41.9 µM) | 16 (≈ 41.9 µM) | – | – | 1
CO[C@H]1/C=C/O[C@@]2(C)Oc3c(C)c(O)c4c(O)c(c(/C=N/N5CCN(C)CC5)c(O)c4c3C2=O)NC(=O)/C(C)=C\C=C\[C@H](C)[C@H](O)[C@@H](C)[C@@H](O)[C@@H](C)[C@H](OC(C)=O)[C@@H]1C [RIFAMPIN] | 0.0625 (≈ 0.0759 µM) | – | – | – | –
